Source: ChEMBL document CHEMBL1147113, “Miltefosine (hexadecylphosphocholine) inhibits cytochrome c oxidase in Leishmania donovani promastigotes” (Antimicrob Agents Chemother, 2007)
Calls of active or inactive are those of the source. No cut-off for these calls is given here.

Legend:
Leishmania donovani [1] = test: Inhibition of Leishmania donovani cytochrome c oxidase
Leishmania donovani [2] = test: Growth inhibition of Leishmania donovani MHOM/SD/00/1S-2D promastigotes assessed as inhibition of MTT reduction after 14 hrs; format: functional, organism-based
In short: (§1)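 Late-exponential promastigotes at 2 × 10⁶ cells/ml in RPMI-10% HIFCS with drug, 14 h at 25°C. Washed at 4°C in Hanks-10 mM glucose, then given 0.5 mg/ml MTT for 2 h. Formazan dissolved in 10% SDS and read at 595 nm. Triplicates, at least two experiments; EC50 by Litchfield-Wilcoxon.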

Leishmania donovani [3] = test: Growth inhibition of Leishmania donovani MHOM/SD/00/1S-2D promastigotes at 40 uM assessed as inhibition of MTT reduction after 14 hrs; format: functional, organism-based; in short: as §1
Leishmania donovani [4] = test: Effect on plasma membrane integrity in Leishmania donovani MHOM/SD/00/1S-2D promastigotes assessed as SYTOX green fluorescence at 40 uM after 14 hrs; format: functional
In short: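 Cells at 2 × 10⁶/ml in RPMI-10% HIFCS given increasing drug concentrations, 14 h at 25°C. Washed twice in Hanks-glucose and stained with 1 μM SYTOX green for 5 min in the dark. Fluorescence read at ex 485/em 520 nm and expressed as % of maximal signal after 0.1% Triton X-100.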

Leishmania donovani [5] = test: Decrease in intracellular ATP level in Leishmania donovani 3-Luc promastigotes assessed as decrease in luminescence relative to control; format: functional, organism-based
Leishmania donovani [6] = test: Effect on mitochondrial membrane potential in Leishmania donovani MHOM/SD/00/1S-2D promastigotes by measuring the decrease in rhodamine 123 accumulation after 14 hrs; format: functional, organism-based
In short: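 After 14 h of drug exposure at 25°C, parasites washed twice at 4°C in Hanks-glucose and loaded with rhodamine 123 (0.3 μg/ml, 5 min, 37°C). Washed again, resuspended at 2 × 10⁶ cells/ml and read by flow cytometry (ex 488/em 525 nm; 20,000 events). Geometric mean fluorescence recorded; 10 mM KCN-poisoned cells served as depolarized control.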

Leishmania donovani [7] = test: Effect on mitochondrial function in Leishmania donovani MHOM/SD/00/1S-2D promastigotes assessed as decrease in oxygen consumption at 10 uM after 14 hrs relative to control; format: functional; set-up: scale not given: the % may be the effect or the level left
In short: (§2)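 Promastigotes incubated 14 h at 25°C with drug in RPMI-10% HIFCS at 2 × 10⁶ cells/ml. They were then washed and resuspended in respiration buffer at 10⁸ cells/ml with 5 mM succinate and 1 mg/ml BSA. Clark-electrode O₂ uptake at 25°C, given as nmol O₂/min/10⁸ cells and as % of untreated.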

Leishmania donovani [8] = test: Effect on mitochondrial function in Leishmania donovani MHOM/SD/00/1S-2D promastigotes assessed as decrease in oxygen consumption at 20 uM after 14 hrs relative to control; format: functional; set-up: scale not given: the % may be the effect or the level left; in short: as §2
Leishmania donovani [9] = test: Effect on mitochondrial function in Leishmania donovani MHOM/SD/00/1S-2D promastigotes assessed as decrease in oxygen consumption at 40 uM after 14 hrs relative to control; format: functional; set-up: scale not given: the % may be the effect or the level left; in short: as §2
Leishmania donovani [10] = test: Effect on oxygen consumption rate in digitonin-permeabilized Leishmania donovani MHOM/SD/00/1S-2D promastigotes assessed as decrease in state 3 respiration at 25 uM after 14 hrs; format: functional; set-up: scale not given: the % may be the effect or the level left
Leishmania donovani [11] = test: Inhibition of TMPD-ascorbate-dependent oxygen consumption in digitonin-permeabilized Leishmania donovani MHOM/SD/00/1S-2D promastigotes at 25 uM after 14 hrs; format: functional, organism-based
Leishmania donovani [12] = test: Inhibition of Leishmania donovani cytochrome c reductase at 40 uM
In short: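 Same L. donovani mitochondrial fraction (200 μg/ml protein, 0.02% TX-100, 75 mM sodium phosphate pH 7.4), with CcO first blocked by 10 mM KCN and oxidized cytochrome c as acceptor. Reaction started with 5 mM succinate; A550 change monitored. Controls lacked succinate or contained 2 μM antimycin A. HePC tested at 40 μM.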

Leishmania donovani [13] = test: Effect on apoptosis induction in Leishmania donovani MHOM/SD/00/1S-2D promastigotes assessed as accumulation in sub-G1 phase at 20 uM after 24 hrs by propidium iodide staining

In the case of `CCCCCCCCCCCCCCCCOP(=O)([O-])OCC[N+](C)(C)C` [MILTEFOSINE], the Activity (Leishmania donovani [1]) is reported as “Dose-dependent effect”, the EC50 (Leishmania donovani [2]) is reported as 10.2 µM and the Activity (Leishmania donovani [3]) is reported as “Active”. The Activity (Leishmania donovani [4]) was 10%, the Activity (Leishmania donovani [5]) was “Active” and the Activity (Leishmania donovani [6]) was “Dose-dependent effect”. The Activity (Leishmania donovani [7]) was 95.4%, the Activity (Leishmania donovani [8]) was 75% and the Activity (Leishmania donovani [9]) was 44.4%. For the same compound, the Activity (Leishmania donovani [10]) was 40%, the Activity (Leishmania donovani [11]) was “Active” and the inhibition (Leishmania donovani [12]) was 5%. For the same compound, the Activity (Leishmania donovani [13]) was 38%.
